Screening results as filed in PubChem BioAssay.
Kir21 inh: inhibitors of mouse Kir2.1 inward-rectifier potassium channel. P35561. HEK293-Kir2.1, FluxOR thallium flux fluorescence; stronger effect = lower value. B-score at 10 µM. 310,000 tested, 0.85% active;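 active means fluorescence ratio B-score at or below minus 3 SD of library scores, with starting-brightness B-score within 2 SD, cut at about -4.2 in these data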;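 further: channel flux triggered by added potassium and thallium sulfate stimulus; B-score of peak minus minimum fluorescence over baseline after thallium stimulus; more negative B-score means stronger Kir2.1 block with less thallium influx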
KCNK3 block: human KCNK3 channel inhibition, primary screen | CHO-KCNK3 thallium flux, FluxOR fluorescence; stronger effect = lower value | B-score at 10 µM | 340,000 tested, 0.84% active | AID 602410;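 active means B-score under library mean minus 4 SD, starting fluorescence ratio at most library mean plus 5 SD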;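 further: more negative B-score means stronger inhibition of thallium flux through KCNK3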
KCNQ1 pot: potentiates or activates the human KCNQ1 potassium channel. 310,000 tested, 0.35% active. P51787. CHO-K1 KCNQ1, thallium flux FluxOR fluorescence; stronger effect = higher value. B-score at 10 µM;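 active means fluorescence ratio B-score, a plate-corrected score, at least three library SD, with initial intensity B-score within 5 SD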
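assay system = KCNQ1-transfected CHO-K1 cells | medium = assay buffer with matched DMSO | probe or stimulus = depolarizing K+/Tl+ stimulus, K2SO4 and Tl2SO4 each 12.5 mM in 5x stock | dosing = single dose | incubation = dye 90 min, compound 20 min, room temperature | detection = kinetic FluxOR fluorescence, 10 s baseline plus 110 s post-stimulus | evaluation = ratio B score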
KCNK9 inh-1: blocks the human KCNK9 two-pore domain potassium channel; Q9NPC2; HEK293 KCNK9, FluxOR thallium flux fluorescence; stronger effect = lower value; B-score at 10 µM; 310,000 tested, 1.2% active; AID 488922;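 active means ratio B-score over 3 SD below the library mean, with starting fluorescence within 5 SD of its mean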;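 further: negative B-score means less thallium flux so channel inhibition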
Target sequence (Q9NPC2 whole entry, looked up, the tested form may be a part): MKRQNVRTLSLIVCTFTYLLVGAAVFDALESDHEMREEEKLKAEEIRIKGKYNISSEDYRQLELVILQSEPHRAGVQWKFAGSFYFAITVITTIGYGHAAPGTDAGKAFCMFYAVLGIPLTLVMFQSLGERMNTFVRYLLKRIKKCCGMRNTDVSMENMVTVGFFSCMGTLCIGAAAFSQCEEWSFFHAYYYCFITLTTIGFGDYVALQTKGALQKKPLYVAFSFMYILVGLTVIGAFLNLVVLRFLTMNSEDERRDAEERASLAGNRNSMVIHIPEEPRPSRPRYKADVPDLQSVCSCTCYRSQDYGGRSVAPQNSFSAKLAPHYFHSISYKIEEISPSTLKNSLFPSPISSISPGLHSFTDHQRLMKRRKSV
hERG rescue: compounds protecting human hERG from proarrhythmic drug block. Q12809. CHO-hERG, FluxOR thallium flux, dofetilide IC70 present. activation (rescue from dofetilide block), less the hit threshold, % at 10 µM. 310,000 tested, 0.51% active. AID 1511;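 active means activation above the mean of controls blocked by dofetilide plus 5 SD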;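 further: thallium influx through hERG after potassium depolarization seen as dye fluorescence rise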
KCNQ1 block: inhibitors of human KCNQ1 potassium channel; P51787; B-score at 10 µM; CHO-K1 KCNQ1, FluxOR thallium flux fluorescence; stronger effect = higher value; 310,000 tested, 1.3% active;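 active means compounds whose thallium flux B-score, printed positive for inhibition, exceeds three library SD while starting fluorescence stays within three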;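 further: channel opened by potassium depolarization with thallium stimulus after 20 min compound exposure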
hERG inh: hERG (human) inhibition as Kir2.1 counter-screen; hERG-expressing cells, thallium flux; 320 tested, 20% active; shares compounds with Kir21 inh; inhibition, % at 10 µM;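 further: host cells are CHO cells stably expressing hERG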
KCNK9 inh-2: tests whether Kir2.1 inhibitors also affect human KCNK9; shares compounds with Kir21 inh; KCNK9-expressing cells, ion flux inhibition; inhibition, % at 10 µM; 320 tested, 5% active; AID 2329
Kir21 ephys inh: blocks mouse Kir2.1 current in automated electrophysiology. 320 tested, 71% active. Kir2.1 cells, automated patch-clamp current inhibition. inhibition, % at 25 µM. shares compounds with Kir21 inh
Active calls of the source: *. Shown are actives, neighbours in structure and some others; about 3.7% of the full set was active somewhere. Unless noted, how the calls were made is not given here.

For Cc1ccc(OCC(O)CN2CCc3ccccc3C2)c(C)c1 (configuration not stated) the results were Kir21 inh -7.9*, KCNK3 block inactive, KCNQ1 pot inactive, KCNK9 inh-1 inactive, hERG rescue -8 and KCNQ1 block inactive.
`O=C(Nc1ccccc1Oc1ccccc1)c1ccccc1F` gave Kir21 inh -0.44, KCNK3 block inactive, KCNQ1 pot inactive, KCNK9 inh-1 inactive, hERG rescue -12 and KCNQ1 block inactive.
For COc1ccccc1/C=C(\NC(=O)c1ccccc1)C(=O)NCc1ccco1 the results were Kir21 inh 3.9, KCNK3 block inactive, KCNQ1 pot inactive, KCNK9 inh-1 inactive, hERG rescue -4, KCNQ1 block inactive, hERG inh inactive, KCNK9 inh-2 inactive and Kir21 ephys inh inactive.
`COc1ccccc1NS(=O)(=O)c1cc(C)ccc1C` gave Kir21 inh -4.6*, KCNK3 block inactive, KCNQ1 pot inactive, KCNK9 inh-1 inactive, hERG rescue -9 and KCNQ1 block inactive.
Cc1sc2ncn(-c3ccccc3)c(=O)c2c1C was read as Kir21 inh 1, KCNK3 block inactive, KCNQ1 pot inactive, KCNK9 inh-1 inactive, hERG rescue -10 and KCNQ1 block inactive.
CCC(C(=O)c1ccc(O)cc1)c1ccccc1 (configuration not stated) was read as Kir21 inh -5*, KCNK3 block inactive, KCNQ1 pot inactive, KCNK9 inh-1 inactive, hERG rescue -5 and KCNQ1 block inactive.
`Nc1ccc(-c2ccc(N)cc2C(F)(F)F)c(C(F)(F)F)c1` gave Kir21 inh -6.4*, KCNK3 block inactive, KCNQ1 pot inactive, KCNK9 inh-1 inactive, hERG rescue -10, KCNQ1 block inactive, hERG inh inactive, KCNK9 inh-2 48%* and Kir21 ephys inh inactive.
Screening COc1cc(CNCc2ccc(Br)cc2)cc(OC)c1 returned Kir21 inh -7.5*, KCNK3 block inactive, KCNQ1 pot inactive, KCNK9 inh-1 inactive, hERG rescue -3, KCNQ1 block inactive, hERG inh inactive, KCNK9 inh-2 inactive and Kir21 ephys inh 72%*.
`NC(=O)C1CCN(C(=O)c2cc3ccccc3cc2O)CC1` gave Kir21 inh 1.6, KCNK3 block inactive, KCNQ1 pot inactive, KCNK9 inh-1 inactive, hERG rescue -9 and KCNQ1 block inactive.
For COc1ccc(N2CCN(CCNS(=O)(=O)c3ccc(C)cc3)CC2)cc1 the results were Kir21 inh 2.4, KCNK3 block inactive, KCNQ1 pot inactive, KCNK9 inh-1 inactive, hERG rescue -4 and KCNQ1 block inactive.
`C/C(=C\c1ccccc1)C(=O)Nc1ccc(S(=O)(=O)Nc2ncccn2)cc1` gave Kir21 inh -0.67, KCNK3 block inactive, KCNQ1 pot inactive, KCNK9 inh-1 inactive, hERG rescue 2 and KCNQ1 block inactive.
CCCCCCSC1=C(C#N)C(c2ccc(C)o2)CC(=O)N1 (configuration not stated) was read as Kir21 inh -6*, KCNK3 block inactive, KCNQ1 pot inactive, KCNK9 inh-1 inactive, hERG rescue -4, KCNQ1 block inactive, hERG inh inactive, KCNK9 inh-2 inactive and Kir21 ephys inh inactive.
CCOC(=O)c1cccc(Nc2ncnc3ccc(C)cc23)c1 was read as Kir21 inh -6*, KCNK3 block inactive, KCNQ1 pot inactive, KCNK9 inh-1 inactive, hERG rescue -10, KCNQ1 block inactive, hERG inh inactive, KCNK9 inh-2 inactive and Kir21 ephys inh 32%*.
Oc1ccc(Cl)cc1CNCc1ccc(C(F)(F)F)cc1 was read as KCNK3 block inactive.
